The text below walks through data of ChEMBL document CHEMBL1132299, “Phosphinic pseudo-tripeptides as potent inhibitors of matrix metalloproteinases: a structure-activity study” (J Med Chem, 1999).

A word on the pKi: it is the negative decadic logarithm of the Ki, by convention in mol/L. Low values mean a high Ki, high ones a low Ki. By inhibition is commonly meant the share of the control response that was lost under treatment.

The target in one assay is T1, Stromelysin-3 (Mus musculus, UniProt Q02853).
T1 sequence (Q02853 whole entry): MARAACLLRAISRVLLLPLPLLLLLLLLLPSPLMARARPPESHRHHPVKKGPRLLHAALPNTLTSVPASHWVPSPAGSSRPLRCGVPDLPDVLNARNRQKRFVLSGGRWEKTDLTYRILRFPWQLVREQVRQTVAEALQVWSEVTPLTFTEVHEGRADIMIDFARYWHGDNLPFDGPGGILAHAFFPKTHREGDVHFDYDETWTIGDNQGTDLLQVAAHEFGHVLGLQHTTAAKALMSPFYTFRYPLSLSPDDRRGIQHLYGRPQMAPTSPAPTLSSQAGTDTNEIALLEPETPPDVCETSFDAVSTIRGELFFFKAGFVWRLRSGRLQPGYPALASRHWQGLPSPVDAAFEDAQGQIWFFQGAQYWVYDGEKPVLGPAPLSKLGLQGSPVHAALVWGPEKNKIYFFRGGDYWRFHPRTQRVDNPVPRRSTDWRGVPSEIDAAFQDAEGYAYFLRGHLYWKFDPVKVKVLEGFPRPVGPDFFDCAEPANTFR
The experiment in a line: Binding affinity against matrix metalloprotease-11. A digest of the protocol: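 Mouse MMP-11 catalytic domain from E. coli BL21 DE3 pLysS, assayed in stirred quartz cuvettes in 50 mM Tris/HCl pH 6.8, 10 mM CaCl2 at 25 °C. Substrate was Mca-Pro-Leu-Ala-Cys(OMeBn)-Trp-Ala-Arg-Dpa-NH2 (Km 0.2 µM), with fluorescence read-out. Percent inhibition was measured in triplicate at five concentrations (20–80% range), and Ki was derived by the Horovitz–Levitski method.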

Assay [1] has as its target T2, 72 kDa type IV collagenase (Homo sapiens, UniProt P08253). In words: Binding affinity against matrix metalloprotease-2 (gelatinase-A). A digest of the protocol:
(§1)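 Full-length human pro-MMP-2, -9 and -8 were expressed in NSO myeloma cells and activated with 4-aminophenylmercuric acetate just before use. Run at 25 °C in 50 mM Tris/HCl pH 6.8, 10 mM CaCl2, with 0.2–5 nM enzyme and 6 µM Mca-Pro-Leu-Gly-Leu-Dpa-Ala-Arg-NH2; fluorescence 340/400 nm, 30 min. Km: MMP-2 49, MMP-9 14, MMP-8 61 µM. Triplicate, five inhibitor levels; Ki by Horovitz–Levitski.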
Target sequence in this assay (P08253 whole entry): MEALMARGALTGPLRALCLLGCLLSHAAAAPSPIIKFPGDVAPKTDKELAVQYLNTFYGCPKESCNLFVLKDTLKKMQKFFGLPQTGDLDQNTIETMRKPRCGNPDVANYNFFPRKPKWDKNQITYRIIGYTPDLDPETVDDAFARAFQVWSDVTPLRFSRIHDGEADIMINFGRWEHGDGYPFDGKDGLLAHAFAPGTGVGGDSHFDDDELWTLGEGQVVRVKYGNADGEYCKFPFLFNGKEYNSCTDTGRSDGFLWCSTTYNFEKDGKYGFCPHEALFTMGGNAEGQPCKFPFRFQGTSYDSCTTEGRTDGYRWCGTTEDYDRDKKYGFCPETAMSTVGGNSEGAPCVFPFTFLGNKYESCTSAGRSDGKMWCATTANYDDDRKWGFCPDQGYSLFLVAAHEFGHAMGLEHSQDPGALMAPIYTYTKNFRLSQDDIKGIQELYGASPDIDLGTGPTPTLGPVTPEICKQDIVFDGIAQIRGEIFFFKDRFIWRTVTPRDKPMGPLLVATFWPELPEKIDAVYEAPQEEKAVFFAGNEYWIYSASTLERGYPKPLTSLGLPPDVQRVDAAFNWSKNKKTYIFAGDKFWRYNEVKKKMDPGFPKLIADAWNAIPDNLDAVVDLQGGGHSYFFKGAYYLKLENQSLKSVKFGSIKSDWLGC

Assay [2] has as its target T3, Matrix metalloproteinase-9 (Homo sapiens, UniProt P14780). In words: Binding affinity against matrix metalloprotease-9 (gelatinase-B). In outline:
as §1

A further assay addresses Neutrophil collagenase (Homo sapiens, UniProt P22894). In words: Inhibition of matrix metalloprotease-8. A digest of the protocol: as §1
Another assay deals with T4, Matrilysin (Homo sapiens, UniProt P09237).
T4 sequence (P09237 whole entry): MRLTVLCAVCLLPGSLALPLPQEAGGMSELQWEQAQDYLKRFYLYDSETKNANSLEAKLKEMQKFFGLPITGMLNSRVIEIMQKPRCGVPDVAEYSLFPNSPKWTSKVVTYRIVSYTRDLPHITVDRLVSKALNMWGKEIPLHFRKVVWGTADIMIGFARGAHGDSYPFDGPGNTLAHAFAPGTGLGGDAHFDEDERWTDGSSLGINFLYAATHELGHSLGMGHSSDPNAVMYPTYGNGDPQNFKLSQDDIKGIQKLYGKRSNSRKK
In words: (§2) Inhibition of Matrix metalloprotease-7 Matrilysin. A digest of the protocol: (§3)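 Catalytic domains of human MMP-14 and MMP-7 were expressed in E. coli BL21 DE3 pLysS. Buffer 50 mM Tris/HCl pH 6.8, 10 mM CaCl2, 25 °C; 0.2–5 nM enzyme; 6 µM Mca-Pro-Leu-Gly-Leu-Dpa-Ala-Arg-NH2 read by fluorescence (ex 340, em 400 nm) for 30 min. Km: MMP-14 21, MMP-7 67 µM. Five inhibitor concentrations in triplicate; Ki by Horovitz–Levitski method.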

Assay [3] deals with Matrix metalloproteinase-14 (Homo sapiens, UniProt P50281). The experiment in a line: Binding affinity against matrix metalloprotease-14 MTI-MMP. A digest of the protocol:
as §3

Assay [4] concerns the target T5, Interstitial collagenase (Homo sapiens) (UniProt P03956).
T5 sequence (whole entry): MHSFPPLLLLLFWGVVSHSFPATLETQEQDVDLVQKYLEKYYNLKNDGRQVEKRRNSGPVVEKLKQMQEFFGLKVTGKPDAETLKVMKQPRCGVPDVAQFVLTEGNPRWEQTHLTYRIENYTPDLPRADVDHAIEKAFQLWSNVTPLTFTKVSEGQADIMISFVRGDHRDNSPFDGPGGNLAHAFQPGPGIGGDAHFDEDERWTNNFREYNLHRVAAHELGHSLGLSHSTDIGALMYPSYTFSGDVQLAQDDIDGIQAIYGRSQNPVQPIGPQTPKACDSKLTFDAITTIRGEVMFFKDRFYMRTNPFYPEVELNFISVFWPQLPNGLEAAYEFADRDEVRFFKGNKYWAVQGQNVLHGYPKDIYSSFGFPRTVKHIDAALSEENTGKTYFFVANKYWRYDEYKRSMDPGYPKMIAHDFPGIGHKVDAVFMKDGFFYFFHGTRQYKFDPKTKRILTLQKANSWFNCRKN
In words: Inhibition of matrix metalloprotease-1 at 5 uM.

Assay [5] has as its target T6, Matrilysin (Homo sapiens) (UniProt P09237).
T6 sequence (whole entry): T4 sequence (P09237 whole entry)
The experiment in a line: In vitro inhibition of MMP-7 at 2 uM.

In assay [6] the target is T5, Interstitial collagenase (Homo sapiens). The experiment in a line: In vitro inhibition of MMP-1 at 2 uM.
Assay [7] concerns the target T2, 72 kDa type IV collagenase. The experiment in a line: Inhibition of MMP-2 gelatinase-A at 2 uM.
Target sequence in this assay (P08253 110-660 limits assumed): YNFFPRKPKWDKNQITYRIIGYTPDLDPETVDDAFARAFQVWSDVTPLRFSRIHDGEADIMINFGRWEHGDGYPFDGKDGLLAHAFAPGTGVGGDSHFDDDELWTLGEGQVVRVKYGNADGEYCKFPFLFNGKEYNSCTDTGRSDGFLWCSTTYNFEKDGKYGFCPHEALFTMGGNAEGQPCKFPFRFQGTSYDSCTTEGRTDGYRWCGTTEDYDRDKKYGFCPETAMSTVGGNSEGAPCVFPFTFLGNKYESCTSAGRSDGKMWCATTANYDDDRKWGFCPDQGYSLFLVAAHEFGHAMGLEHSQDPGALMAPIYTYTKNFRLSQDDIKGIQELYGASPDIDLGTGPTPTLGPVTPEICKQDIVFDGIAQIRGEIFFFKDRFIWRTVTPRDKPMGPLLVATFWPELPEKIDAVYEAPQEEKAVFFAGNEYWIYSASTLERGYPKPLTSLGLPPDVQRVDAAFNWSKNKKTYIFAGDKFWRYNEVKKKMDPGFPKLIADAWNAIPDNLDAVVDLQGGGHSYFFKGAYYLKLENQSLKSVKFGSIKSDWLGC
Assay [8] addresses T3, Matrix metalloproteinase-9. The experiment in a line: Inhibition of Matrix metalloprotease-9, gelatinase-B at 2 uM.
Assay [9] concerns the target T7, Stromelysin-3 (Mus musculus) (UniProt Q02853).
T7 sequence (whole entry): T1 sequence (Q02853 whole entry)
In words: Inhibition of MMP-11, stromelysin-3 at 1 uM.

Assay [10] concerns the target T6, Matrilysin (Homo sapiens). Described as §2. In outline:
as §3

Assay [11] deals with T5, Interstitial collagenase (Homo sapiens). The experiment in a line: (§4) Inhibition of matrix metalloprotease-1. Particulars: concentration not given here. A digest of the protocol:
(§5)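 Human full-length pro-MMP-1 was expressed in NSO myeloma cells and activated just before use with trypsin (10 µg/mL, 25 min, 25 °C), then BPTI (100 µg/mL). Assay: 50 mM Tris/HCl pH 6.8, 10 mM CaCl2, 25 °C, 0.2–5 nM enzyme, 6 µM Mca-Pro-Leu-Gly-Leu-Dpa-Ala-Arg-NH2, fluorescence 340/400 nm over 30 min. Km 100 µM. Triplicate inhibition at five concentrations (20–80% range) gave Ki by the Horovitz–Levitski method.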

A further assay deals with T8, Interstitial collagenase (Homo sapiens, UniProt P03956).
T8 sequence (P03956 whole entry): T5 sequence (whole entry)
The assay is described as §4. A digest of the protocol:
as §5

pKi: −log10 of the molar value.

T3 sequence (P14780 whole entry): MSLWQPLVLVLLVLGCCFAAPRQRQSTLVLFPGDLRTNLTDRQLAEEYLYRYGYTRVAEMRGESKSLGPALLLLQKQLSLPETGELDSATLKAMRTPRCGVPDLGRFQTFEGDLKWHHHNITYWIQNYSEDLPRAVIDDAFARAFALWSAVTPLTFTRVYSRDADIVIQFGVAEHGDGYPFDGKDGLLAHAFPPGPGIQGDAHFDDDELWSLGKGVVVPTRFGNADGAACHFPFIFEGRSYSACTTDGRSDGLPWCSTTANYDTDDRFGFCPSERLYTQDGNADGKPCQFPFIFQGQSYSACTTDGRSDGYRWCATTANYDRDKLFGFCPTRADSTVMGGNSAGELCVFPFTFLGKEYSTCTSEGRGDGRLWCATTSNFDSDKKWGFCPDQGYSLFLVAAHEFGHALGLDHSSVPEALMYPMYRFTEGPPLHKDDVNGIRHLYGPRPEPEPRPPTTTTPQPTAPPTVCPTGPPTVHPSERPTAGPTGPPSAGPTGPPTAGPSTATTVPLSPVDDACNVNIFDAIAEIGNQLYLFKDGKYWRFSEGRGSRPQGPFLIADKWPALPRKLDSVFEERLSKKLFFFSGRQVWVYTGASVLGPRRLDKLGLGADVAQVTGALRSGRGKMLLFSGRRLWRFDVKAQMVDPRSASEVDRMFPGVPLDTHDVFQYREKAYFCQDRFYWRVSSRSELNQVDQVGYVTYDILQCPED
Chain of Neutrophil collagenase (P22894 whole entry): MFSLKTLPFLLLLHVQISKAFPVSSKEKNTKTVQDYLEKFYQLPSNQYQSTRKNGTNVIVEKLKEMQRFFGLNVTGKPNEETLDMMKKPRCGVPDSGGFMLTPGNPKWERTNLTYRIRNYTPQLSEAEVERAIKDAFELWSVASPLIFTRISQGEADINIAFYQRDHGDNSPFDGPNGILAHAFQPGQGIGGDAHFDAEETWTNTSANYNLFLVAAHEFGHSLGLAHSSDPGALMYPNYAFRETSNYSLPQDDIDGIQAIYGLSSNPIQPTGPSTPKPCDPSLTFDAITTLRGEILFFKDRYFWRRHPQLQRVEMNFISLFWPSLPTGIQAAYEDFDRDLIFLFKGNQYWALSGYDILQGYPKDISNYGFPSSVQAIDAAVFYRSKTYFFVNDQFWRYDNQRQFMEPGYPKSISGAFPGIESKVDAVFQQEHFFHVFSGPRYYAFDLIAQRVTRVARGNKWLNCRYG

With `NC(=O)C(Cc1c[nH]c2ccccc12)NC(=O)C(Cc1ccc2ccccc2c1)CP(=O)(O)C(Cc1ccccc1)NC(=O)OCc1ccccc1` (stereo unspecified), the negative-log Ki (pKi) is 7.13 at Stromelysin-3; 6.48 in assay [1]; 6.17 in [2]; 6.64 on Neutrophil collagenase; 5.74 on Matrilysin; 5.87 in [3]. Further, the inhibition in assay [4] amounted to 0%.

Turning to `CC(NC(=O)C(CCCc1ccccc1)CP(=O)(O)C(Cc1ccccc1)NC(=O)OCc1ccccc1)C(N)=O` (stereo unspecified), the inhibition was 0% in assay [5]; 9% in assay [6]; 31% in assay [7]; 45% in [8]; 20% in assay [9].

For the compound `CC(C)CC(NC(=O)OCc1ccccc1)C(=O)NC(Cc1ccccc1)P(=O)(O)CC(CCCc1ccccc1)C(=O)NC(Cc1c[nH]c2ccccc12)C(N)=O` (stereo unspecified), the pKi on Stromelysin-3 is 8.22; in assay [1], 7.40; in assay [2] it was 7.66; on Neutrophil collagenase, 8.15; in [3], 7.28. For the same compound, the inhibition in [10] was determined as 45%; in assay [11], 32%.

As for `NC(=O)C(Cc1c[nH]c2ccccc12)NC(=O)C(CCCc1ccccc1)CP(=O)(O)C(Cc1ccccc1)NC(=O)c1ccc2ccccc2n1` (stereo unspecified), the pKi on Stromelysin-3 is 8.38; in assay [1] it was 7.72; in assay [2] it was 7.89; at Neutrophil collagenase, 8.30; on Matrilysin it was 6.43; in [3] it was 7.22. For the same compound, the pKi at Interstitial collagenase is 6.47.
